15 compounds from ChEMBL document CHEMBL4351020, “Application of hydrazino and hydrazido linkers to connect benzenesulfonamides with hydrophilic/phobic tails for targeting the middle region of human carbonic anhydrases active site: Selective inhibitors of hCA IX” (Eur J Med Chem, 2019) can be followed below.

pIC50, pKi: −log10 of the molar value.

For test [1], the target named is Carbonic anhydrase 9 (Homo sapiens, UniProt Q16790).
In test [2] the target is Carbonic anhydrase 1 (Homo sapiens, UniProt P00915). In words: Inhibition of human recombinant carbonic anhydrase 1 expressed in Escherichia coli by stopped flow CO2 hydration assay.
Test [3] has as its target Carbonic anhydrase 2 (Homo sapiens, UniProt P00918). In words: Inhibition of human recombinant carbonic anhydrase 2 expressed in Escherichia coli by stopped flow CO2 hydration assay.
Test [4] has as its system MCF7. Put plainly: Antiproliferative activity against human MCF7 cells measured after 48 hrs under normoxia condition by MTT assay. It is filed as functional, cell-based. As to conditions: MCF7, 48 h. The gist of the method: (§1)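 MCF-7 (ATCC) grown in DMEM with 10% heat-inactivated FBS, 1% L-glutamine (2.5 mM), HEPES (10 mM), 50 µg/mL gentamycin, at 37 C, 5% CO2. Hypoxia induced chemically with CoCl2 (100 µM); normoxic cells without it. Viability by MTT colorimetric assay after 48 h exposure; IC50 is the concentration giving 50% growth inhibition relative to untreated controls.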

In test [5] the test system is MCF7. Put plainly: Antiproliferative activity against human MCF7 cells measured after 48 hrs under hypoxia condition by MTT assay. Type of test: functional, cell-based. As to conditions: MCF7, 48 h. The method, boiled down: as §1
The subject of test [6] is MCF7. Put plainly: Induction of apoptosis in human MCF7 cells assessed as late apoptotic cells by Annexin V-FITC/propidium iodide staining based flow cytometry (reference value: 0.49%). It is filed as functional.
Test [7] deals with MCF7. Put plainly: Induction of cell cycle arrest in human MCF7 cells assessed as accumulation at S phase at IC50 after 24 hrs by propidium iodide staining based flow cytometric analysis (reference value: 41.36%). It is filed as functional.
The test system of test [8] is MCF7. In words: Induction of cell cycle arrest in human MCF7 cells assessed as accumulation at Pre-G1 phase at IC50 after 24 hrs by propidium iodide staining based flow cytometric analysis (reference value: 1.89%). Type of test: functional.
Test [9] relates to MCF7. Put plainly: Induction of cell cycle arrest in human MCF7 cells assessed as accumulation at G2/M phase at IC50 after 24 hrs by propidium iodide staining based flow cytometric analysis (reference value: 2.37%). It is filed as functional. Background: Flow cytometry measures light scatter and fluorescence of single cells or particles in a stream.
Test [10] concerns MCF7. Put plainly: Induction of cell cycle arrest in human MCF7 cells assessed as accumulation at G0/G1 phase at IC50 after 24 hrs by propidium iodide staining based flow cytometric analysis (reference value: 56.27%). Type of test: functional.
Test [11] concerns MCF7. Put plainly: Induction of apoptosis in human MCF7 cells assessed as necrotic cells by Annexin V-FITC/propidium iodide staining based flow cytometry (reference value: 0.35%). Type of test: functional.
Test [12] concerns MCF7. In words: Induction of apoptosis in human MCF7 cells assessed as total apoptotic cells by Annexin V-FITC/propidium iodide staining based flow cytometry (reference value: 1.54%). It is filed as functional.
Test [13] concerns MCF7. In words: Induction of apoptosis in human MCF7 cells assessed as early apoptotic cells by Annexin V-FITC/propidium iodide staining based flow cytometry (reference value: 1.05%). It is filed as functional.

A word on the pKi: it is the Ki on a negative log10 scale, so that one unit is a factor of ten. The term pIC50 denotes −log10 of the IC50, conventionally taken in molar units. The low end stands for a large IC50, the high end for a small IC50.

Sequence of Carbonic anhydrase 1 (P00915 whole entry): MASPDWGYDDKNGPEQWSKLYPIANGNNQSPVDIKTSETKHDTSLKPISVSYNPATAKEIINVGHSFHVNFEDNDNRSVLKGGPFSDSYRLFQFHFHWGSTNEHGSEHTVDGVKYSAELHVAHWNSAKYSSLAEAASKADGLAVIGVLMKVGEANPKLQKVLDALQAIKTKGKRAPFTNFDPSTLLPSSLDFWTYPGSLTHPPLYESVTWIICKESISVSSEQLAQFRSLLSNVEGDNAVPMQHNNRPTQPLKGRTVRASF

With `NS(=O)(=O)c1ccc(N/N=C/c2ccc(-n3nnc4ccccc43)cc2)cc1`, the pKi in test [1] was 7.33; in test [2] it was 6.62; in test [3], 7.02.

In the case of `NS(=O)(=O)c1ccc(C(=O)N/N=C/c2ccc(N3CCOCC3)cc2)cc1`, the pKi in test [1] was 8.07; in test [2], 6.76; in test [3], 7.81.

With `NS(=O)(=O)c1ccc(C(=O)N/N=C/c2ccc(-n3nnc4ccccc43)cc2)cc1`, the negative-log Ki (pKi) in test [1] is 7.63; in test [2], 6.45; in test [3] it was 7.21.

As for `C/C(=N\Nc1ccc(S(N)(=O)=O)cc1)c1ccc(N2CCCCC2)cc1`, the pKi in [1] was 8.14; in test [2] it was 6.96; in test [3] it was 7.16.

As for `NS(=O)(=O)c1ccc(N/N=C/c2ccc(N3CCCCC3)cc2)cc1`, the pKi in test [1] was 7.68; in test [2], 7.00; in test [3] it was 7.62.

Turning to `NS(=O)(=O)c1ccc(C(=O)N/N=C/c2ccc(N3CCCCC3)cc2)cc1`, the pKi in [1] is 8.48; in [2], 6.82; in [3], 8.03.

As to `NS(=O)(=O)c1ccc(C(=O)N/N=C/c2ccc(N3CCCC3)cc2)cc1`, the pKi in test [1] was 8.51; in test [2], 6.46; in test [3] it was 7.90.

For `NS(=O)(=O)c1ccc(N/N=C/c2ccc(N3CCCC3)cc2)cc1`, the pKi in [1] is 7.71; in [2], 7.02; in [3], 7.52.

Turning to `C/C(=N\Nc1ccc(S(N)(=O)=O)cc1)c1ccc(N2CCCC2)cc1`, the figures for the pKi in [1], in test [2] and in test [3] were 7.74, 7.02 and 7.24, respectively.

As for `C/C(=N\Nc1ccc(S(N)(=O)=O)cc1)c1ccc(N2CCOCC2)cc1`, the figures for the pKi in test [1], in test [2] and in test [3] were 8.05, 6.83 and 7.18, respectively.

`C/C(=N\NC(=O)c1ccc(S(N)(=O)=O)cc1)c1ccc(N2C(=O)c3c(Cl)c(Cl)c(Cl)c(Cl)c3C2=O)cc1`: the pKi in [1] was 7.76.

In the case of `NS(=O)(=O)c1ccc(N/N=C/c2ccc(N3CCOCC3)cc2)cc1`, the pKi was 7.78 in test [1], 7.06 in test [2] and 7.46 in test [3].

Regarding `C/C(=N\Nc1ccc(S(N)(=O)=O)cc1)c1ccc(N2CCN(C)CC2)cc1`, the pKi in test [1] is 8.70; in [2] it was 6.57; in test [3], 7.05. For the same compound, the pIC50 was 5.11 in test [4] and 4.76 in test [5].

As to `NS(=O)(=O)c1ccc(N/N=C/c2ccc(-n3ccnc3)cc2)cc1`, the values for the pKi in test [1], in [2] and in test [3] were 7.84, 7.11 and 7.75, respectively.

Consider `NS(=O)(=O)c1ccc(C(=O)N/N=C/c2ccc(-n3ccnc3)cc2)cc1`, for which the pKi in test [1] was 8.00; in [2], 6.89; in test [3], 8.09. Moreover, the Activity in [6] is listed as 11.93%; in test [7], 29.66%; in test [8] it was 19.36%; in test [9], 33.85%; in test [10], 36.49%; in test [11], 3.14%. Also, the Activity in test [12] stood at 16.22%; in test [13], 4.29%. Also, the pIC50 in test [4] was 5.48; in test [5], 5.07.
